≈ marks a conversion by molar mass, not a printed value.
Columns and labels:
[1] = test system: Trypanosoma cruzi; assay: Antitrypanosomal activity against Trypanosoma cruzi Tulahuen 2 at 25 uM; type: functional
How it was run: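 Tulahuen 2 epimastigotes (8 × 10⁶ cells/mL, 28 °C, BHI-tryptose with 5% FBS) were exposed to a single drug concentration, with final DMSO ≤0.4% and a vehicle control. Percent growth inhibition = {1 − [(Ap − A0p)/(Ac − A0c)]} × 100, using A600 of drug and control cultures at day 0 and day 5.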

[2] = test system: Trypanosoma cruzi; assay: Antitrypanosomal activity against Trypanosoma cruzi Tulahuen 2; type: functional; details: read-out: ID50 (the source's name)
How it was run: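 Epimastigotes were grown at 28 °C in BHI-tryptose with 5% FBS. Stationary-phase parasites are inoculated at 8 × 10⁶ cells/mL into medium containing increasing drug concentrations from DMSO stock (final DMSO ≤0.4%; vehicle control). Growth is followed by A600. ID50 is the concentration that halves the day-5 absorbance ratio relative to control.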

[3] = test system: Candida albicans; assay: Antifungal activity against Candida albicans ATCC 10231 after 48 hrs; type: functional; details: ATCC 10231, 48 h
How it was run: (§1)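 CLSI M27-A2 broth microdilution in RPMI 1640 buffered to pH 7.0 with MOPS. Inoculum is 10³ CFU/mL from Sabouraud-grown yeasts. Compound is two-fold serially diluted, final DMSO ≤1%. Incubated at 35 °C in a moist, dark chamber and read visually at 48 h. MIC is the lowest concentration giving total growth inhibition.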

[4] = test system: Candida tropicalis; assay: Antifungal activity against Candida tropicalis C 131 2000 after 48 hrs; type: functional; details: Candida tropicalis, C 131 2000, 48 h; for MIC: read-out: MIC; how it was run: as §1
[5] = test system: Saccharomyces cerevisiae; assay: Antifungal activity against Saccharomyces cerevisiae ATCC 9763 after 48 hrs; type: functional; details: ATCC 9763, 48 h; how it was run: as §1
[6] = test system: Aspergillus fumigatus; assay: Antifungal activity against Aspergillus fumigatus ATCC 26934 after 48 hrs; type: functional; details: ATCC 26934, 48 h
How it was run: (§2)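 Aspergillus spp. were tested by CLSI M38-A broth microdilution in RPMI 1640 with MOPS at pH 7.0. Spore inoculum is 10³ CFU/mL, with two-fold compound dilutions and final DMSO ≤1%. Incubated at 35 °C in a moist, dark chamber. MIC is read visually as total growth inhibition, at a time set by growth of the control fungus.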

[7] = test system: Aspergillus flavus; assay: Antifungal activity against Aspergillus flavus ATCC 9170 after 48 hrs; type: functional; details: ATCC 9170, 48 h; how it was run: as §2
[8] = test system: Aspergillus niger; assay: Antifungal activity against Aspergillus niger ATCC 9029 after 48 hrs; type: functional; details: ATCC 9029, 48 h; how it was run: as §2
[9] = test system: Nannizzia gypsea; assay: Antifungal activity against Microsporum gypseum C 115 after 48 hrs; type: functional; details: C 115, 48 h
How it was run: (§3)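 Dermatophytes were tested by CLSI M38-A microdilution in MOPS-buffered RPMI 1640 at pH 7.0. Inoculum is 10³ CFU/mL, with two-fold serial compound dilutions and final DMSO ≤1%. Trays are kept at 28–30 °C in a moist, dark chamber. MIC is the lowest concentration with total growth inhibition, read visually when control growth allows.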

[10] = test system: Trichophyton rubrum; assay: Antifungal activity against Trichophyton rubrum C 113 after 48 hrs; type: functional; details: C 113, 48 h; how it was run: as §3
[11] = test system: Trichophyton mentagrophytes; assay: Antifungal activity against Trichophyton mentagrophytes ATCC 9972 after 48 hrs; type: functional; details: ATCC 9972, 48 h; how it was run: as §3
[12] = Cytotoxicity against mouse J774 cells after 48 hrs by MTT assay; type: cell-based; details: read-out: ID50
How it was run: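 J-774 macrophages were seeded at 1 × 10⁵ cells/well in RPMI 1640 with 20% heat-inactivated FCS and left to attach for 48 h at 37 °C in 5% CO₂. Cells were then exposed to compounds for 48 h. MTT was added at 0.4 mg/mL final, formazan was dissolved in DMSO, and A595 was read. ID50 is the concentration cutting control absorbance by 50%, averaged over three experiments.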

[13] = Selectivity index, ratio of ID50 for mouse J774 cells to ID50 for Trypanosoma cruzi Tulahuen 2; type: toxicity, cell-based; details: J774 cells versus Trypanosoma cruzi Tulahuen 2
How it was run: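 Selectivity index is the ID50 in J-774 macrophages (48 h MTT) divided by the ID50 against Tulahuen 2 epimastigotes (day-5 A600 growth).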

[14] = test system: Cryptococcus neoformans; assay: Antifungal activity against Cryptococcus neoformans ATCC 32264 after 48 hrs; type: functional; details: Cryptococcus neoformans, ATCC 32264, 48 h; for MIC: read-out: MIC; how it was run: as §1

Row | SMILES | inhibition at 25 µM [1] [%] | IC50 [2] [µM] | MIC [3] [µg/mL] | MIC [4] [µg/mL] | MIC [5] [µg/mL] | MIC [6] [µg/mL] | MIC [7] [µg/mL] | MIC [8] [µg/mL] | MIC [9] [µg/mL] | MIC [10] [µg/mL] | MIC [11] [µg/mL] | CC50 at 48 h [12] [µM] | selectivity ratio [13] | further results
1 | O=[N+]([O-])c1ccc2c(c1)c(OCc1ccccc1)nn2CCOCCN(CCC/C=C/c1ccccc1)CCOCCn1nc(OCc2ccccc2)c2cc([N+](=O)[O-])ccc21 | 0 | – | – | – | – | – | – | – | – | – | – | – | – | –
2 | Cc1c(C(=O)Nc2ccccc2)[n+]([O-])c2cc(CN3CCN(C/C=C/c4ccccc4)CC3)ccc2[n+]1[O-] | – | 25.4 | > 250 | > 250 | > 250 | > 250 | > 250 | > 250 | 125 (≈ 245 µM) | 125 (≈ 245 µM) | 125 (≈ 245 µM) | – | – | MFC [9]: > 250 µg/mL; MFC [10]: > 250 µg/mL; MFC [11]: > 250 µg/mL
3 | C=CCNC(=S)N/N=C/c1ccc2c(c1)[n+]([O-])c(C(=O)OCC)c(-c1ccccc1)[n+]2[O-] | – | 7.5 | – | – | – | – | – | – | – | – | – | > 400 | > 33.3 | –
4 | C=CCNC(=S)N/N=C/c1ccc2c(c1)=[N+]([O-])C(C)(C)[N+]=2[O-] | – | 7.2 | > 250 | > 250 | > 250 | > 250 | > 250 | > 250 | 250 (≈ 783 µM) | 250 (≈ 783 µM) | 250 (≈ 783 µM) | 104 | 14.4 | MIC [14]: > 250 µg/mL; MFC [9]: 250 µg/mL (≈ 783 µM); MFC [10]: 250 µg/mL (≈ 783 µM); MFC [11]: 250 µg/mL (≈ 783 µM)
5 | CN(C/C=C/c1ccccc1)Cc1ccc2c(c1)[n+]([O-])c(C#N)c(N)[n+]2[O-] | 0 | – | – | – | – | – | – | – | – | – | – | – | – | –
6 | N#Cc1c(N)[n+]([O-])c2ccc(CN3CCN(C/C=C/c4ccccc4)CC3)cc2[n+]1[O-] | 0 | – | – | – | – | – | – | – | – | – | – | – | – | –
7 | CN(C/C=C/c1ccccc1)CCCCCn1nc(OCc2ccccc2)c2cc([N+](=O)[O-])ccc21 | – | 7.8 | – | – | – | – | – | – | – | – | – | < 100 | < 12.8 | –
8 | CCOC(=O)c1c(-c2ccccc2)[n+]([O-])c2ccc(CN3CCN(C/C=C/c4ccccc4)CC3)cc2[n+]1[O-] | – | 9.5 | 250 (≈ 477 µM) | 250 (≈ 477 µM) | 125 (≈ 238 µM) | > 250 | > 250 | > 250 | 250 (≈ 477 µM) | 125 (≈ 238 µM) | 125 (≈ 238 µM) | < 100 | < 10.5 | MFC [3]: > 250 µg/mL; MFC [4]: > 250 µg/mL; MFC [5]: 250 µg/mL (≈ 477 µM); MFC [14]: 250 µg/mL (≈ 477 µM); MIC [14]: 125 µg/mL (≈ 238 µM); MFC [9]: > 250 µg/mL; MFC [10]: 250 µg/mL (≈ 477 µM); MFC [11]: 250 µg/mL (≈ 477 µM)
9 | N#Cc1c2ccccc2[n+]([O-])n1CC/C=C\c1ccc(Cl)cc1 | 20 | – | – | – | – | – | – | – | – | – | – | – | – | –
10 | CN(C/C=C/c1ccccc1)Cc1ccc2c(c1)=[N+]([O-])C(C)(C)[N+]=2[O-] | – | 22.7 | – | – | – | – | – | – | – | – | – | > 400 | > 17.6 | –
11 | Cc1c(C(=O)Nc2ccccc2)[n+]([O-])c2cc(CN(C)C/C=C/c3ccccc3)ccc2[n+]1[O-] | 34 | – | – | – | – | – | – | – | – | – | – | – | – | –
12 | COc1nn(CCOCCN(C)C/C=C/c2ccccc2)c2ccc([N+](=O)[O-])cc12 | – | 23.1 | – | – | – | – | – | – | – | – | – | < 100 | < 4.3 | –
13 | CN(C/C=C/c1ccccc1)CCOCCn1nc(OCc2ccccc2)c2cc([N+](=O)[O-])ccc21 | – | 10 | – | – | – | – | – | – | – | – | – | < 100 | < 10 | –
14 | CC1(C)[N+]([O-])=c2ccc(CN3CCN(C/C=C/c4ccccc4)CC3)cc2=[N+]1[O-] | – | 25 | – | – | – | – | – | – | – | – | – | 109 | 4.4 | –
15 | O=[N+]([O-])c1ccc2c(c1)c(OCc1ccccc1)nn2CCOCCNCCC/C=C/c1ccccc1 | – | 4.5 | – | – | – | – | – | – | – | – | – | < 100 | < 22.2 | –
16 | C=CCNC(=S)N/N=C/c1ccc2c(c1)[n+]([O-])c(C(=O)Nc1ccccc1)c(-c1ccccc1)[n+]2[O-] | 18 | – | – | – | – | – | – | – | – | – | – | – | – | –
17 | O=[N+]([O-])c1ccc2c(c1)c(OCc1ccccc1)nn2CCOCCN1CCN(C/C=C/c2ccccc2)CC1 | – | 6.5 | > 250 | > 250 | > 250 | > 250 | > 250 | > 250 | 125 (≈ 231 µM) | 125 (≈ 231 µM) | 125 (≈ 231 µM) | < 100 | < 15.4 | MIC [14]: > 250 µg/mL; MFC [9]: > 250 µg/mL; MFC [10]: > 250 µg/mL; MFC [11]: > 250 µg/mL
18 | N#Cc1c2ccccc2[n+]([O-])n1CC/C=C\c1ccccc1 | 30 | – | – | – | – | – | – | – | – | – | – | – | – | –
19 | C[C@@H]1[C@H](O)[C@@H](C)/C=C/C=C/C=C/C=C/C=C/C=C/C=C/[C@H](O[C@@H]2O[C@H](C)[C@@H](O)[C@H](N)[C@@H]2O)C[C@@H]2O[C@](O)(C[C@@H](O)C[C@@H](O)[C@H](O)CC[C@@H](O)C[C@@H](O)CC(=O)O[C@H]1C)C[C@H](O)[C@H]2C(=O)O [AMPHOTERICIN B] | – | – | 0.78 (≈ 0.844 µM) | 1.56 (≈ 1.69 µM) | 0.5 (≈ 0.541 µM) | 0.5 (≈ 0.541 µM) | 0.5 (≈ 0.541 µM) | 0.5 (≈ 0.541 µM) | 0.125 (≈ 0.135 µM) | 0.075 (≈ 0.0812 µM) | 0.075 (≈ 0.0812 µM) | – | – | MIC [14]: 0.25 µg/mL (≈ 0.271 µM)
20 | CC(=O)N1CCN(c2ccc(OCC3COC(Cn4ccnc4)(c4ccc(Cl)cc4Cl)O3)cc2)CC1 (stereo not drawn) [KETOCONAZOLE] | – | – | 0.5 (≈ 0.941 µM) | 0.5 (≈ 0.941 µM) | 0.5 (≈ 0.941 µM) | 0.125 (≈ 0.235 µM) | 0.5 (≈ 0.941 µM) | 0.25 (≈ 0.47 µM) | 0.05 (≈ 0.0941 µM) | 0.025 (≈ 0.047 µM) | 0.025 (≈ 0.047 µM) | 339 | 19.9 | MIC [14]: 0.25 µg/mL (≈ 0.47 µM)
21 | CC1CS(=O)(=O)CCN1/N=C/c1ccc([N+](=O)[O-])o1 (stereo not drawn) [NIFURTIMOX] | – | – | – | – | – | – | – | – | – | – | – | – | > 33.3 | –
22 | CN(C/C=C/C#CC(C)(C)C)Cc1cccc2ccccc12 [TERBINAFINE] | – | – | 1.56 (≈ 5.35 µM) | 1.56 (≈ 5.35 µM) | 3.12 (≈ 10.7 µM) | 0.78 (≈ 2.68 µM) | 0.78 (≈ 2.68 µM) | 1.56 (≈ 5.35 µM) | 0.04 (≈ 0.137 µM) | 0.01 (≈ 0.0343 µM) | 0.025 (≈ 0.0858 µM) | < 100 | < 10 | MIC [14]: 0.39 µg/mL (≈ 1.34 µM)
